Bioassay records from PubChem.
Shown are actives, neighbours in structure and some others; about 2% of the full set was active somewhere.
TWEAK-Fn14 inh = inhibitors of TWEAK-Fn14 interaction signaling | 2% of 360,000 active | AID 1159606 | TWEAK-stimulated Fn14 reporter cells, luciferase luminescence, 8 h | inhibition, % at 10 µM; in the data active = inhibition above about 50%
TROY signal inh = blocks TROY-dependent signaling in reporter cells; inhibition, % at 10 µM; AID 1347056; 0.98% of 360,000 active; Q293 LMP1-TROYcd NF-kB luciferase reporter, 4 h;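 active = compounds whose plate-normalised and pattern-corrected inhibition of the luciferase reporter signal at the single screening dose is 50% or more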
CaV13 ICDI inh = Primary screen for inhibitors of IQ motif and Ca2+-dependent inactivation inhibitor domain binding in CACNA1D, Förster resonance energy transfer in living cells, …. HEK cells, CFP/YFP FRET ICDI-IQ, plate reader, 10 min; percent FRET-ratio fall versus neutral wells. inhibition, % at 12.3 µM. 0.098% of 340,000 active;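 active = mean replicate inhibition of at least 30% and at least 1% of replicates passing that level; inconclusive = only one of the two criteria is met; inactive = neither criterion is met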;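 note: 0% = median of the neutral control wells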
LGR2 inh = blocks bursicon-induced cAMP signaling via Drosophila LGR2; HEK293 LGR2, CRE-luciferase, bursicon-stimulated, 4 h; inhibition, % at 9.99 µM; 0.35% of 380,000 active; AID 720647;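 active = drop in luminescence signal, shown as inhibition above about 50% in the replicate tests, limit read from the data, passing the limit was not always enough; inconclusive = probably only some replicates passing the limit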;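 note: agonist challenge used bursicon conditioned medium at about half maximal strength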
XiGFP reactiv = X-chromosome reactivation activator; XiGFP mouse fibroblasts, % GFP-positive cells imaging, 3 d; cells co-treated with 5-aza-dC sensitizer; scaled so ellipticine positive control = 100%; activation, % at 7.58 µM; 0.055% of 360,000 active; AID 743238;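 active = mean normalized replicate activation at least 10% and every replicate at or above 10%; inconclusive = only one of the two criteria met; inactive = mean below 10% and not all replicates reach 10%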;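 note: 0% = median of on-plate neutral control wells and 100% = ellipticine 6 µM median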
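System: 68-5-11 XiGFP fibroblast line | Buffer or medium: DMEM containing 5-aza-dC | Compound: Single point | Times: Compounds 3 days, fix/stain 15 min at room temperature | Benchmarks: Positive control ellipticine, 6 µM final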
* = called active by the depositor; ? = inconclusive; nt = not tested or not shown.

SMILES	TWEAK-Fn14 inh	TROY signal inh	CaV13 ICDI inh	LGR2 inh	XiGFP reactiv
COc1ccc(OC(=O)N2C/C(=C/c3ccccc3)C(=O)/C(=C\c3ccccc3)C2)cc1	90*	17	-6	?	0
CN(C)CCNC(=O)c1cc2c(s1)-c1ccc(Cl)cc1SC2	105*	45	-5	2	1
CC1(C)CC(NC(=O)COc2ccc([N+](=O)[O-])cc2)CC(C)(C)N1	-22	4	13	19	0
O=C(Nc1ccc(-c2csc(Nc3ccccc3)n2)cc1)c1cc([N+](=O)[O-])cc(C(F)(F)F)c1	66*	19	-4	-21	0
CC=Cc1ccc2n(c1=O)C[C@@H]1[C@@H](CO)[C@H](C(=O)Nc3ccccc3)N(CC)[C@H]21 (mixture of isomers)	nt	nt	nt	-2	0
CCOC(=O)C1(CCCc2ccccc2)CCN(C2CCSCC2)CC1	55*	2	-1	3	0
Cc1cc(NC(=O)COc2ccc(N(C)S(=O)(=O)c3ccccc3)cc2)no1	12	4	-2	nt	nt
O=C1CSC(=NC(=O)c2ccccc2)N1	69*	-3	-7	21	nt
COC(=O)c1ccccc1S(=O)(=O)NNC(=O)Nc1ccccc1	69*	33	-21	58*	0
CCC(=O)NCCNc1nc2cc(C)c(C)cc2cc1C#N	-16	-12	-5	nt	nt
C[C@H]1CN([C@@H](C)CO)S(=O)(=O)c2ccc(C3=CCCC3)cc2O[C@@H]1CN(C)Cc1ccccc1F	nt	nt	nt	0	0
COc1cccc(NC(=O)N(C)C[C@H]2Oc3cc(C#CC4(O)CCCC4)ccc3S(=O)(=O)N([C@@H](C)CO)C[C@H]2C)c1	nt	nt	nt	-12	0
O=C(Nc1ccc(Cc2nc3ccccc3s2)cc1)c1ccncc1	59*	27	-3	7	0
CCN(CC)Cc1c(O)ccc2c([N+](=O)[O-])c(C)n(-c3ccc(OC)cc3)c12	74*	36	nt	nt	nt
O=[N+]([O-])c1cc(C(F)(F)F)cc([N+](=O)[O-])c1NCCNC(=S)Nc1cccc(F)c1	24	68*	2	26	0
CC(C)OCCCn1c(SCC(=O)N2CCCC2=O)nc2ccccc2c1=O	1	-25	-6	-22	0
O=C(CC1CC1)Nc1ccc2c(c1)[C@@H]1C[C@@H](CC(=O)N3CCc4ccccc4C3)O[C@H](CO)[C@@H]1O2	nt	nt	nt	14	0
COc1ccc(OC)c(S(=O)(=O)Nc2cc3c4c(c2)CCC(=O)N4CCC3)c1	-7	-14	-5	5	0
CC(=O)Nc1ccc(C(=O)OCC(=O)c2cccc([N+](=O)[O-])c2)cc1	14	-21	-6	1	0
O=C(N[C@@H]1CC[C@H](CCNC(=O)C2CCCCC2)O[C@@H]1CO)c1ccncc1	nt	nt	nt	2	0
Cc1cc(/C=C(\C#N)C(=O)Nc2ccccc2)c(C)n1-c1ccc(C(=O)O)cc1	-7	8	-2	-10	0
Cc1ccc(OCc2nc(C#N)c(N3CCN(Cc4ccccc4)CC3)o2)cc1	103*	-8	-4	nt	nt
O=C(NC(Nc1nc2ccc([N+](=O)[O-])cc2s1)(C(F)(F)F)C(F)(F)F)c1cccnc1	51*	15	-4	nt	0
C[C@@H]1CCCCO[C@H](CN(C)C(=O)Cc2ccccc2)[C@H](C)CN([C@@H](C)CO)C(=O)c2cc(NC(=O)Nc3cccc4ccccc34)ccc2O1	nt	nt	nt	-1	0
O=C(Nc1ccc(F)cc1)N1C[C@H]2[C@@H](c3ccccc31)[C@@H](CO)N2C(=O)Cc1ccccn1	nt	nt	nt	9	0
SMILES	TWEAK-Fn14 inh	TROY signal inh	CaV13 ICDI inh	LGR2 inh	XiGFP reactiv
COc1ccccc1N=Nc1ccc(O)c2ncccc12	42	65*	-4	-21	0
CCOC(=O)N1C(=O)[C@](c2ccc(Cl)cc2)(C(C)C)N1C(=O)OCC	34	-3	-6	26	0
CC(C)N1C(=O)S/C(=C/c2ccc(Sc3nc4ccccc4[nH]3)o2)C1=O	89*	59*	-2	32	0
N#Cc1c(N)n(CCc2ccc(F)cc2)c2nc3ccccc3nc12	63*	nt	nt	nt	nt
COc1cccc2c1C(=O)O/C2=C/c1ccc2c(c1)OCO2	63*	-10	-8	62*	nt
Cc1ccnc(NC(=O)/C=C/c2ccccc2Cl)c1	64*	38	-3	25	0
Cc1nc2c(=O)n(C)c(=O)n(C)c2nc1Cl	50*	32	-5	-23	1
O=C(N[C@H]1C=C[C@H](CC(=O)N2CCOCC2)O[C@@H]1CO)c1ccc2c(c1)OCO2	nt	nt	nt	5	0
CN1/C(=C\C(=O)COc2ccc3c(c2)OCO3)C(C)(C)c2ccccc21	64*	69*	-2	nt	nt
C[C@H](CO)N1C[C@H](C)[C@@H](CN(C)CC2CC2)OCCCC[C@H](C)Oc2ccc(NC(=O)Nc3ccc(F)cc3)cc2C1=O	nt	nt	nt	11	0
CCCCN(CCCC)S(=O)(=O)c1ccc(NC(=O)Cc2cccs2)cc1	6	51*	-8	nt	nt
N=c1c(C(=O)NCC2CCCO2)cc2c(=O)n3ccccc3nc2n1Cc1ccccc1 (configuration not stated)	-41	-7	9	-26	0
Cc1nn(CC(=O)Nc2ccc3c(c2)OCO3)c(C)c1Cl	-15	-18	-7	12	0
OC[C@@H]1[C@@H](c2ccccc2)C2(CN(Cc3ccccn3)C2)N1CCC(F)(F)F	nt	nt	nt	nt	0
Nc1nc(N)c2c(ccc3c2ccn3Cc2cccc([N+](=O)[O-])c2)n1	79*	-22	-10	3	0
Cc1csc2ncnc(N3CCN(C(=S)Nc4ccc(F)cc4F)CC3)c12	54*	90*	-4	42	0
c1ccc(-c2csc3ncnc(NCC4COc5ccccc5O4)c23)cc1 (configuration not stated)	91*	59*	nt	16	0
O=C(Nc1sc2c(c1C(=O)O)CCCCC2)c1cccs1	53*	36	-2	-32	1
O=C(N/N=C/c1cccs1)c1n[nH]c2c1CCC2	57*	19	-5	?	0
CCc1csc(N2[C@@H](C#N)[C@@H](c3ccccc3-c3cccc(F)c3)[C@@H]2CO)n1	nt	nt	nt	1	0
CCCCS(=O)(=O)N1CCCC(C(=O)Nc2ccc(Cl)cn2)C1 (configuration not stated)	85*	5	-3	-3	0
